# Source: PubChem BioAssay (several laboratories)
# This is a sample that favours compounds with a hit; in the whole collection about 1.7% have one here.
# IDE cell activ: IDE (human) activation, cell-based; HEK cells, FAbeta-B cleavage, fluorescence polarization; 0% vehicle, 100% cell-free pure enzyme wells; 340,000 tested, 0.073% active; AID 493087; activation, % at 5.96 µM; P14735;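 active means activation above the mean of all tested compounds plus 3 SD, set per screening campaign, cut at about 17% in these data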
# Target sequence (P14735 whole entry, looked up): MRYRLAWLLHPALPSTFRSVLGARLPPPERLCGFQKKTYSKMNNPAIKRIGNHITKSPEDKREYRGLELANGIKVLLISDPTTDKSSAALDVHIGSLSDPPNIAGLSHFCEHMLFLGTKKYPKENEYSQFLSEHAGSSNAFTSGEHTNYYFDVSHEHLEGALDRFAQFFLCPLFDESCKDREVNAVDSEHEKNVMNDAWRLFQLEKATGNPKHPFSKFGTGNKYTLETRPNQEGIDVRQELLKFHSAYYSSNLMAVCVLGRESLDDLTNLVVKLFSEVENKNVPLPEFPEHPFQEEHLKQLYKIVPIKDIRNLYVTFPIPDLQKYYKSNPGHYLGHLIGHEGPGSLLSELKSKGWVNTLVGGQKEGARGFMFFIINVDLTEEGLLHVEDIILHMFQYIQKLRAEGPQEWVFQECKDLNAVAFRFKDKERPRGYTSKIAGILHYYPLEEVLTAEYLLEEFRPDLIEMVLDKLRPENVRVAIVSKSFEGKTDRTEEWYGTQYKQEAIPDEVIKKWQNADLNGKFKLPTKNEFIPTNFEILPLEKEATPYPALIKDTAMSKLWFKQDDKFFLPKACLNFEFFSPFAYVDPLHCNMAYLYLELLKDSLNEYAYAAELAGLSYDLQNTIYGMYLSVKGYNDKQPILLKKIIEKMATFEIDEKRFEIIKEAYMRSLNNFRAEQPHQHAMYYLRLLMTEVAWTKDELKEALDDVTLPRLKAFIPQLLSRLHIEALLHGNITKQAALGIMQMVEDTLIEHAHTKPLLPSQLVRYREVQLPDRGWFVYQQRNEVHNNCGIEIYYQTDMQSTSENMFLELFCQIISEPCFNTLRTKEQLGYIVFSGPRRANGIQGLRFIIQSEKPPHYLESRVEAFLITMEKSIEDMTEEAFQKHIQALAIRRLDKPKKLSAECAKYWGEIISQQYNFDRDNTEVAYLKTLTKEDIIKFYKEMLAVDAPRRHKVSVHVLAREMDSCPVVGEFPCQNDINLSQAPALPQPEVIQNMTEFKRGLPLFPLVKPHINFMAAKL
# TPT1 inhibitor: inhibitors of Candida albicans tRNA 2'-phosphotransferase TPT1. recombinant caTPT1, FP RNA substrate dephosphorylation. inhibition, % at 5 µM. 300,000 tested, 0.81% active. AID 1962;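 active means inhibition above the mean of all tested compounds plus 3 SD, set per screening campaign, cut at about 24% in these data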;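 further: plate controls were DMSO alone for no effect and ferristatin control at 100 nM for full effect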
# Rpn11 inh: inhibitors of human proteasome Rpn11; human 26S proteasome, Ub4-pepOG fluorescence polarization; 20S core pre-blocked with epoxomicin; inhibition, % at 20 µM; 360,000 tested, 0.59% active;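 active means inhibition at 20 µM, scaled to each plate's controls, above about 33%, limit read from the data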
# IDE cell inh: inhibits human insulin-degrading enzyme in HEK cells. FAbetaB cleavage, fluorescence polarization. inhibition, % at 5.59 µM. 320,000 tested, 0.41% active. AID 434962;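 active means percent inhibition above the average of all tested compounds plus 3 SD, set per screening campaign, cut at about 16% in these data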;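 further: IDE supplied by intact live HEK cells; FP after avidin binding of uncleaved biotin substrate so inhibition keeps polarization high; 0% = DMSO wells and 100% = 60 µM reference IDE inhibitor Ii1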
# CSN inh: CSN deneddylation inhibition. AID 651999. inhibition, % at 12.5 µM. Q92905. 360,000 tested, 0.38% active. Purified CSN, SCF-Nedd8-OG deneddylation, fluorescence polarization;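 active means pattern-corrected inhibition above about 35%, with an unprinted fluorescence ratio check between 0.5 and 1.5, limit read from the data, passing the limit was not always enough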;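 further: 0% = enzyme with substrate and 100% = substrate without enzyme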
#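 test system = HEK293T-derived human Csn5 enzyme | amount = 0.24 nM Csn5 enzyme, final concentration | medium = Tris/NaCl/DTT buffer, pH 7.5 | schedule = 90 min reaction at room temperature | signal = FP | evaluation = inhibition of Csn5 cleavage, % | compound dosing = single dose of 12.5 µM compound with 0.25% DMSO | probe or stimulus = 10 nM SCFSkp2-Nedd8OG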
# HNF4A DNA FP: change in binding of human HNF4 alpha to DNA; HNF4a-FITC DNA binding, fluorescence polarization, 1 h; 360,000 tested, 0.3% active; P41235; activity change, % at 10 µM; in the data active means activity change above about 30%, passing the limit was not always enough
# caTPT1 confirm: confirmation of Candida albicans TPT1 inhibitors. shares compounds with TPT1 inhibitor. recombinant caTPT1, fluorescence polarization, RNase T1 coupled. inhibition, % at 5 µM. 2,400 tested, 74% active. AID 2149;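 active means inhibition above the primary screen limit, the mean inhibition of all tested compounds plus 3 SD, cut at about 25% in these data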
# RNase T1 counter: counter-screen for TPT1 inhibitors: inhibitors of Aspergillus oryzae RNase T1; shares compounds with TPT1 inhibitor; RNase T1 cleavage, fluorescence polarization, 1536-well; inhibition, % at 5 µM; 2,400 tested, 83% active;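 active means inhibition above the solvent-only control well mean plus 3 SD, limit set per screening run, cut at about 23% in these data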;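 further: plate controls were DMSO wells with enzyme for no effect and wells without RNase T1 for full effect; inhibitors block cleavage so intact labeled substrate keeps polarization high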
# The depositor's hits bear a star; x = no result shown.
SMILES,IDE cell activ,TPT1 inhibitor,Rpn11 inh,IDE cell inh,CSN inh,HNF4A DNA FP,caTPT1 confirm,RNase T1 counter
COc1ccc(NC(=O)C2(C)Cc3c(-c4ccc(N(C)C)cc4)ccnc3O2)cc1 (stereo not given),x,x,-1,x,-2,5,x,x
COc1ccc(-c2nc3c4ccccc4ccn3c2Cc2ccsc2)cc1OC,x,x,8,x,3,1,x,x
COC(=O)[C@@]12C[C@@H](CC(=O)NCc3cccc(C(F)(F)F)c3)C(=O)N(Cc3cccc4ccccc34)C1=CCC(C)(C)C2,x,x,x,x,3,2,x,x
CC(=O)NC(c1ccc(F)c(F)c1)c1nc(-c2ccc3c(c2)OCO3)cs1 (stereo not given),x,x,2,x,-1,2,x,x
CCC(=O)N1CCN(c2ccccc2NC(=S)NC(=O)c2cccc([N+](=O)[O-])c2)CC1,-2,39*,-1,2,2,2,5,5
COc1ccc(/C=C2\Oc3cc(OCC(=O)N4CCC(C(=O)O)CC4)ccc3C2=O)c(OC)c1,29*,65*,x,-15,23,37,90*,98*
Cc1c2cnn(CC(=O)NCCCN3CCCCC3C)c(=O)c2c(C)n1Cc1ccccc1 (stereo not given),-6,24*,30,2,7,11,36*,44*
CCC1NC(=O)c2cc3ccccc3cc2-n2c1nc1ccc(OC)cc1c2=O (stereo not given),x,x,-6,x,0,2,x,x
CC(=Cc1ccccc1)C=C1SC(=S)N(CCCC(=O)Nc2ccc(C(=O)O)cc2)C1=O,x,x,16,x,14,6,x,x
COc1ccc(/C=C2\SC(c3ccc(C)cc3)=NC2=O)cc1OC,-30,87*,x,1,102,86*,84*,90*
CC(=O)NN1C(=O)/C(=C\c2ccccc2)SC1=S,5,2,0,7,4,-3,x,x
NNC(=O)c1oc2nc(-c3cccs3)cc(-c3ccco3)c2c1N,-11,50*,17,4,-45,16,47*,57*
COC(=O)Cn1cc(/C=C/c2cc[n+](C)cc2)c2ccccc21,-6,35*,x,14,68,92,41*,49*
CC(=O)NC(Cc1cccc(F)c1)C(=O)NC1CCN(C(=O)Nc2ccc(C)cc2)CC1 (stereo not given),4,24*,-3,-5,2,2,8,12
CCCN1CCN(C(=O)C2CCN(c3nnc(C)c4c(C)n(-c5ccc(C)cc5)nc34)CC2)CC1,3,28*,x,5,27,34,36*,48*
Cc1cccc(C)c1NC(=O)C1(C)CSCC(=O)N1Cc1cccc(C(F)(F)F)c1 (stereo not given),x,x,x,x,2,-5,x,x
COc1cccc(N=C2NC(=O)/C(=C/c3cc([N+](=O)[O-])ccc3O)S2)c1,-12,51*,x,1,113,76*,64*,70*
CCCCCCc1cc2cc(-c3nnc(-c4ccccc4OC)o3)c(=O)oc2cc1O,5,97*,x,48*,87,88,97*,114*
O=C(CSc1nnc2ccccn12)Nc1ccccc1[N+](=O)[O-],x,x,5,x,0,-2,x,x
Cc1cccc(CN2CCN(C3CN(Cc4cn(Cc5ccc(F)cc5)nn4)S(=O)(=O)C3)CC2)c1 (stereo not given),x,x,x,x,0,0,x,x
O=C(Nc1cccc(Cl)c1)c1ccc2sc([C@H]3C[C@H](O)[C@@H](CO)O3)nc2c1,x,x,-8,x,-5,4,x,x
O=C(Nc1ccn(CCCNCC2CCCO2)c(=O)n1)OCc1ccccc1 (stereo not given),-4,x,1,x,1,2,x,x
CCN1C(=C(C#N)C#N)C=Cc2cc(C)ccc21,5,-2,14,3,-5,31,x,x
COc1cccc(C(=O)NC2CC3CCCC(C2)N3CC(=O)Nc2ccccc2)c1 (stereo not given),3,1,32,2,62*,0,x,x
Cc1cccc(S(=O)(=O)c2c(N)n(/N=C/c3cccnc3)c3nc4ccccc4nc23)c1,4,33*,0,-3,0,-1,53*,70*
SMILES,IDE cell activ,TPT1 inhibitor,Rpn11 inh,IDE cell inh,CSN inh,HNF4A DNA FP,caTPT1 confirm,RNase T1 counter
CCOC(=O)C1=C(C)N=c2s/c(=C\c3cccn3C)c(=O)n2C1c1cccc(OC)c1OC (stereo not given),2,82*,x,6,46*,84*,139*,137*
O=C(Nc1ccc2c(c1)OCCO2)c1oc2ccccc2c1NC(=O)C1CC1,6,3,3,5,-14,-6,x,x
CN(C)CCC1CCN(c2cc(C#N)c(C#N)cc2[N+](=O)[O-])CC1,0,119*,-8,5,0,1,2,7
CCOc1ccc(/C=C2/C(=O)N(c3ccc(OC)cc3)C(=S)N2CC(=O)OC)cc1OCC,5,20,x,3,72,47*,x,x
CCOC(=O)c1c(-c2ccccc2)csc1NC(=O)/C(C#N)=C/c1ccc(O)c(OC)c1,-135,178*,x,0,125,141,192*,174*
CCN1CCN(c2cc(N3CCN(C(=O)c4ccco4)CC3)c3c4c(onc24)-c2ccccc2C3=O)CC1,1,40*,-18,5,-11,0,43*,12
COc1ccc(N=C2O/C(=C/c3sc(=S)n(CC4CCCO4)c3O)N=C2C#N)cc1 (stereo not given),x,45*,x,1,11,31,52*,61*
CCn1cc(/C=C(\NC(=O)c2ccccc2OC)C(=O)NCCN2CCOCC2)c2ccccc21,x,x,3,x,-1,1,x,x
CCSc1ccc([C@@H]2[C@H]3C(=O)N(CC)C(=O)[C@H]3[C@]3(C(=O)OC)CCCCN23)cc1,2,24*,16,0,6,11,39*,49*
COc1ccc(C(=O)NC2CC(C)(C)NC(C)(C)C2)cc1S(=O)(=O)N1CCOCC1,x,x,1,x,7,1,x,x
COc1ccc(NC(=O)C2CCN(S(=O)(=O)c3ccc4c(c3)NC(=O)C(C)S4)CC2)cc1 (stereo not given),3,1,8,1,-1,-1,x,x
COc1ccc(C2=NN(c3ccccc3)C(c3ccc(OC)c(OC)c3)C2)cc1 (stereo not given),3,4,1,3,2,7,x,x
Cc1c(N=C2N=C(NC(=O)c3cccs3)c3ccccc32)c(=O)n(-c2ccccc2)n1C,-24,85*,x,3,34,48,113*,113*
CCN1CCS/C1=C/C=C/C1=[N+](CC)CCS1,9,25*,15,-4,-15,15,25*,33*
CC1(C2CC2)NC(=O)N(CC(=O)Nc2ccc(OC(F)F)cc2)C1=O (stereo not given),x,x,0,x,2,-2,x,x
Nc1cc2c(cc1Br)-c1ccccc1C2=NO,4,x,-2,x,0,8,x,x
COc1ccc(C=NNc2ccc([N+](=O)[O-])cc2S(=O)(=O)Nc2ccccc2C(=O)O)cc1OC,3,x,32,6,7,12,x,x
Cc1ccc(/C=C2/Sc3ccc(C(=O)N4CCN(c5ccccn5)CC4)cc3NC2=O)cc1,0,28*,39,4,14,17,49*,61*
CN(Cc1ccc(F)cc1)S(=O)(=O)c1ccc2[nH]c(=O)[nH]c2c1,x,x,0,x,-4,0,x,x
